Measured values from ChEMBL document CHEMBL5661979, “Pharmacological inhibition of BMK1 suppresses tumor growth through promyelocytic leukemia protein” (Cancer Cell, 2010).
Calls of active or inactive are those of the source. The calls are words filed in the database; no cut-off is given here.

Columns and labels:
[1] = molecular target: T1, Non-receptor tyrosine-protein kinase TNK1 (Homo sapiens) (UniProt Q13470); assay: Inhibition of recombinant TNK1 (unknown origin) expressed in HEK293 cells at 0.08 to 10 uM incubated for 15 mins in presence of 32P-gamma-ATP; type: cell-based; details: dose 0.08-10 µM
T1 sequence (whole entry): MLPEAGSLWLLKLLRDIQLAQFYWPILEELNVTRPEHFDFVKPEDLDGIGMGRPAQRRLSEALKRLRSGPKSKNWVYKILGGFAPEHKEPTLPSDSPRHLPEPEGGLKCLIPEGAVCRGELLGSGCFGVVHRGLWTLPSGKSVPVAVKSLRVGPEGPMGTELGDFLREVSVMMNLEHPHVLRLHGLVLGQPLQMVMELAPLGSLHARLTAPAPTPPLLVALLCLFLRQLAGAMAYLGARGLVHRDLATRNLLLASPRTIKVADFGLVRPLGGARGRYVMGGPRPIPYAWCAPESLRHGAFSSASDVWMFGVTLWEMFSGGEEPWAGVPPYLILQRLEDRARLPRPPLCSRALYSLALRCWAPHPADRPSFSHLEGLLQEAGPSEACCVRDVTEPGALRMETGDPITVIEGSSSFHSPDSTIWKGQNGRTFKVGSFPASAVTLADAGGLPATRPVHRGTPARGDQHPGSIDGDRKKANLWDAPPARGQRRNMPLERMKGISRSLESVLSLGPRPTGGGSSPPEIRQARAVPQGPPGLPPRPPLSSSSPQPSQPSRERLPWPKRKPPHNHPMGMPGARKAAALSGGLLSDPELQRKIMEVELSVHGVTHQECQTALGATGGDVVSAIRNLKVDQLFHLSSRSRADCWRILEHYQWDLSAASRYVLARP

[2] = molecular target: Serine/threonine-protein kinase DCLK2 (Homo sapiens, UniProt Q8N568); assay: Binding affinity to DCAMKL2 (unknown origin) assessed as dissociation constant by ATP-competition binding assay
[3] = molecular target: Microtubule-associated serine/threonine-protein kinase 3 (Homo sapiens, UniProt O60307); assay: Inhibition of MAST3 in human HeLa cells lysate at 2 uM pre incubated for 15 mins followed by ATP acyl phosphate probe addition and measured after 10 mins by LC-MS/MS analysis relative to control; type: subcellular; details: time 25.0 min
[4] = molecular target: Serine/threonine-protein kinase 4 (Homo sapiens, UniProt Q13043); assay: Inhibition of MST1 in human HeLa cells lysate pre incubated for 15 mins followed by ATP acyl phosphate probe addition and measured after 10 mins by LC-MS/MS analysis; type: subcellular
[5] = molecular target: Tyrosine-protein kinase Fer (Homo sapiens, UniProt P16591); assay: Inhibition of FER in human HeLa cells lysate at 50 uM pre incubated for 15 mins followed by ATP acyl phosphate probe addition and measured after 10 mins by LC-MS/MS analysis relative to control; type: subcellular; details: time 25.0 min
[6] = Inhibition of CK1g1/g2/g3 in human HeLa cells lysate at 10 uM pre incubated for 15 mins followed by ADP acyl phosphate probe addition and measured after 10 mins by LC-MS/MS analysis relative to control; details: 25 min, condition cancer
Wee1-like protein kinase = Wee1-like protein kinase (Homo sapiens, UniProt P30291); assay: Inhibition of Wee1 in human HeLa cells lysate at 2 uM pre incubated for 15 mins followed by ATP acyl phosphate probe addition and measured after 10 mins by LC-MS/MS analysis relative to control; type: subcellular; details: time 25.0 min
Lewis lung carcinoma = assay: Antitumor activity against mouse LL2 cells allografted in C57Bl/6 mouse assessed as reduction tumor growth at 50 mg/kg, ip administered for 17 days; type: functional, organism-based; details: time 17.0 day
Summary of the method: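 LL/2 cells (1×10^6, in DMEM) were injected s.c. into the right flank of 6-week-old C57Bl/6 mice on day 0. Dosing was 50 mg/kg i.p. twice daily, starting on day 1, 7 or 10 and continuing to day 17; controls received carrier. 6 mice per treated group. Tumors were measured every 2–3 days.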

[7] = Inhibition of SRC/FYN/YES in human HeLa cells lysate at 50 uM pre incubated for 15 mins followed by ATP acyl phosphate probe addition and measured after 10 mins by LC-MS/MS analysis relative to control; details: 25 min, condition cancer
[8] = molecular target: Dual specificity mitogen-activated protein kinase kinase 6 (Homo sapiens, UniProt P52564); assay: Inhibition of MAP2K6 in human HeLa cells lysate pre incubated for 15 mins followed by ADP acyl phosphate probe addition and measured after 10 mins by LC-MS/MS analysis; type: subcellular
[9] = molecular target: Glycogen synthase kinase-3 beta (Homo sapiens, UniProt P49841); assay: Inhibition of GSK3B isoform 2 in human HeLa cells lysate at 2 uM pre incubated for 15 mins followed by ADP acyl phosphate probe addition and measured after 10 mins by LC-MS/MS analysis relative to control; type: subcellular; details: time 25.0 min
[10] = molecular target: Phosphatidylinositol 4-kinase alpha (Homo sapiens, UniProt P42356); assay: Inhibition of PIK4CA in human HeLa cells lysate at 50 uM pre incubated for 15 mins followed by ATP acyl phosphate probe addition and measured after 10 mins by LC-MS/MS analysis relative to control; type: subcellular; details: time 25.0 min
[11] = molecular target: Ribosomal protein S6 kinase alpha-5 (Homo sapiens, UniProt O75582); assay: Inhibition of MSK1 domain 1 K2 site in human HeLa cells lysate pre incubated for 15 mins followed by ADP acyl phosphate probe addition and measured after 10 mins by LC-MS/MS analysis; type: subcellular
[12] = molecular target: Serine/threonine-protein kinase 10 (Homo sapiens, UniProt O94804); assay: Inhibition of LOK in human HeLa cells lysate pre incubated for 15 mins followed by ADP acyl phosphate probe addition and measured after 10 mins by LC-MS/MS analysis; type: subcellular
[13] = molecular target: T2, Interleukin-1 receptor-associated kinase 4 (Homo sapiens) (UniProt Q9NWZ3); assay: Inhibition of IRAK4 in human HeLa cells lysate at 2 uM pre incubated for 15 mins followed by ATP acyl phosphate probe addition and measured after 10 mins by LC-MS/MS analysis relative to control; type: subcellular; details: time 25.0 min
T2 sequence (whole entry): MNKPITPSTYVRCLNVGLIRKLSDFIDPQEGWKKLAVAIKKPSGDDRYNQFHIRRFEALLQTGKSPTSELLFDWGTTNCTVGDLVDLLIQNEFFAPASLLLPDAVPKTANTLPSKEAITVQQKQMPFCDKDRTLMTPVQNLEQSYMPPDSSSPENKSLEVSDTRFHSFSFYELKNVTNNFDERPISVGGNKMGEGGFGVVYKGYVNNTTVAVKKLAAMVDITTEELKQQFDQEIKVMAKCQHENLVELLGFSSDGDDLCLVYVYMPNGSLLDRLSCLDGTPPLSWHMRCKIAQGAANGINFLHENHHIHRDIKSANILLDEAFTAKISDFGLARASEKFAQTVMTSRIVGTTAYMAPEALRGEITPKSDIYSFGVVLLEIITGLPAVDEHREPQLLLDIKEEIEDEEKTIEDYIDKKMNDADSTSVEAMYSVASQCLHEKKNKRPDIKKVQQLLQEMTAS

[14] = Inhibition of PRKX/PRKY in human HeLa cells lysate at 50 uM pre incubated for 15 mins followed by ADP acyl phosphate probe addition and measured after 10 mins by LC-MS/MS analysis relative to control; details: 25 min, condition cancer

Phosphatidylinositol 4-kinase alpha, sequence (P42356 whole entry, looked up, the tested form may be a part): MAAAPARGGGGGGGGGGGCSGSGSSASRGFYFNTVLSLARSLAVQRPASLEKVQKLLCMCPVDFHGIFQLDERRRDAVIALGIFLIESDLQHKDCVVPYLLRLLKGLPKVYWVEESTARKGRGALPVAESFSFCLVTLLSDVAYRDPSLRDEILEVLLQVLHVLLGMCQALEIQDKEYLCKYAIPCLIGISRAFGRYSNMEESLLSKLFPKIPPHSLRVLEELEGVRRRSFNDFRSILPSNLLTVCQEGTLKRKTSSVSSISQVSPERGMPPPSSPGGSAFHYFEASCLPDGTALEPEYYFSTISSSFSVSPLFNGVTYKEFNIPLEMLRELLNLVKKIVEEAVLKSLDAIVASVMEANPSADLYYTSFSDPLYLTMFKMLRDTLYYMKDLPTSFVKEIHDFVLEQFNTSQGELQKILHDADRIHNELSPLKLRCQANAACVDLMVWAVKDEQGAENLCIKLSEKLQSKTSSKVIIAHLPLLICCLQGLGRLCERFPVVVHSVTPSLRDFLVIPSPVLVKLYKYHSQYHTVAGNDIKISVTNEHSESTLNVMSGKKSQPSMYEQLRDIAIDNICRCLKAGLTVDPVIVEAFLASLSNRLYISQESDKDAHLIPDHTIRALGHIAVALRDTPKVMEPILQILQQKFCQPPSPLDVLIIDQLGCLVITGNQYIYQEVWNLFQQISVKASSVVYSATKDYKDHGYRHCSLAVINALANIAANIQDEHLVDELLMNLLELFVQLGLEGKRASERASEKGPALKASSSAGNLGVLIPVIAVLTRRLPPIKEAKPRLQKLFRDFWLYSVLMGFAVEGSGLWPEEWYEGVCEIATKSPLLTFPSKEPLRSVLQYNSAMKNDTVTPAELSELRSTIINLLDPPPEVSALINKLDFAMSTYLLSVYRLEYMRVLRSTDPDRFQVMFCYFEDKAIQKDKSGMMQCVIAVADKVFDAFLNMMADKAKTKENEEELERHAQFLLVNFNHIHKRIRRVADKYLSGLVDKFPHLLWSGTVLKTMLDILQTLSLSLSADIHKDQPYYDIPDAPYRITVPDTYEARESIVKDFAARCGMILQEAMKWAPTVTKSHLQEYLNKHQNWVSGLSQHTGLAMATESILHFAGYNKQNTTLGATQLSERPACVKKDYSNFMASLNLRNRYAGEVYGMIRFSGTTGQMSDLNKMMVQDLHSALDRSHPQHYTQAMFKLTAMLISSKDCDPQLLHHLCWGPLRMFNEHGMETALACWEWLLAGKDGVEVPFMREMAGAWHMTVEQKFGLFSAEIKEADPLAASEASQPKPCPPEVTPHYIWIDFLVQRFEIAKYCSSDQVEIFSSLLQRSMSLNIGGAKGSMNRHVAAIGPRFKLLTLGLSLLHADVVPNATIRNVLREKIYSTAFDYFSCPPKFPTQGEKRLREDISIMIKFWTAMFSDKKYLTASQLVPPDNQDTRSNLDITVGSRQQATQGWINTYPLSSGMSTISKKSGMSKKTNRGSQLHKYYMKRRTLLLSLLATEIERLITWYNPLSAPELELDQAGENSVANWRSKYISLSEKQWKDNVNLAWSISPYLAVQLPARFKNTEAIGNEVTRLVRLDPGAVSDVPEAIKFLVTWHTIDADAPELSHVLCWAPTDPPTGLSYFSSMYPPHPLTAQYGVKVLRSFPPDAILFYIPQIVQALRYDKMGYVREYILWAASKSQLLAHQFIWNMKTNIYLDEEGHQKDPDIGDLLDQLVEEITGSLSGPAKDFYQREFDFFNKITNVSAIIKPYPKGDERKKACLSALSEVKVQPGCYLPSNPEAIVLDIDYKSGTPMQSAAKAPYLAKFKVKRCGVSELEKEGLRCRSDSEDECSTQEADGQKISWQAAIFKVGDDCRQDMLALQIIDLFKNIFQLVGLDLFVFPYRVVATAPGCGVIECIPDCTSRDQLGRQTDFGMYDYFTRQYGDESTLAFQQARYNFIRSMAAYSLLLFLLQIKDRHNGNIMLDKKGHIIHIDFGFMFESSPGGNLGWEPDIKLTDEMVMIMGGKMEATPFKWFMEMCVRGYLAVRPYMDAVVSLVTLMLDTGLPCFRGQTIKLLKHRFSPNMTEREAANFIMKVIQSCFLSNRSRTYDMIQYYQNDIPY
Wee1-like protein kinase, sequence (P30291 whole entry, looked up): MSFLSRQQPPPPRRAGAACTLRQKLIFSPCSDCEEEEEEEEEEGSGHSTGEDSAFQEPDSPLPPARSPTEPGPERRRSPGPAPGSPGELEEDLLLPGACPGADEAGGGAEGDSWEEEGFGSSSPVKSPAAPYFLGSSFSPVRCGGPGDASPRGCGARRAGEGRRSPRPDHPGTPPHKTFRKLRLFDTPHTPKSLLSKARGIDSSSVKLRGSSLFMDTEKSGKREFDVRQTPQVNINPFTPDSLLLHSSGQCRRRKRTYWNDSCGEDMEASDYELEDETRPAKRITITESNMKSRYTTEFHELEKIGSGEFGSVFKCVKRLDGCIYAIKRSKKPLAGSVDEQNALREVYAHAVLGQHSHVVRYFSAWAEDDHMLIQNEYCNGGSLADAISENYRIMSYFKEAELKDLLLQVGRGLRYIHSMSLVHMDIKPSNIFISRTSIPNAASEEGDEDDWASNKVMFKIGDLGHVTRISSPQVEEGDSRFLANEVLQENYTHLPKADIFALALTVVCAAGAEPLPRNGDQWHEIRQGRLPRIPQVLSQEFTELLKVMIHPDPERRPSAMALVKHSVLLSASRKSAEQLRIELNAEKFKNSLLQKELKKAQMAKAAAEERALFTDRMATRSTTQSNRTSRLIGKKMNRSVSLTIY
Ribosomal protein S6 kinase alpha-5, sequence (O75582 whole entry, the tested form may be a part): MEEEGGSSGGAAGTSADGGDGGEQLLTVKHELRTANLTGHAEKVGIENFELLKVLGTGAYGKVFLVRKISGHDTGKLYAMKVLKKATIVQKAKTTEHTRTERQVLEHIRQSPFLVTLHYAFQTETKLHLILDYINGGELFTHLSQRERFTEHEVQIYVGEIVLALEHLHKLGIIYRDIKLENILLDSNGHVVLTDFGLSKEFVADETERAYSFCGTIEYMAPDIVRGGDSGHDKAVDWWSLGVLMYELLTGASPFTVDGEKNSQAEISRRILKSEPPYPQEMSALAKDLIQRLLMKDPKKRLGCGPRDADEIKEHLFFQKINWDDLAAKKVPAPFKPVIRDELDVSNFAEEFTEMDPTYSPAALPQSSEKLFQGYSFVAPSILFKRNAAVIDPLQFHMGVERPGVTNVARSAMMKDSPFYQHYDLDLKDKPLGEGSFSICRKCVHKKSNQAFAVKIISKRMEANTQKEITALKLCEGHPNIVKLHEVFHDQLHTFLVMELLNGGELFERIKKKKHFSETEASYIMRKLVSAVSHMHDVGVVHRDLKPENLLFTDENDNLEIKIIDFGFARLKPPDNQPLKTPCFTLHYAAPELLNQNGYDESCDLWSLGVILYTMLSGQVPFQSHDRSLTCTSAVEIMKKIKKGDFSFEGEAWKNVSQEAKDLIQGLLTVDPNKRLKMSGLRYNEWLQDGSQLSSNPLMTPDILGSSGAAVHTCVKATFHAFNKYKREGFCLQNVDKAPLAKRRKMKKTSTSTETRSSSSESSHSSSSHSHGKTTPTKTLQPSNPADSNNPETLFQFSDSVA
Serine/threonine-protein kinase DCLK2, sequence (Q8N568 whole entry): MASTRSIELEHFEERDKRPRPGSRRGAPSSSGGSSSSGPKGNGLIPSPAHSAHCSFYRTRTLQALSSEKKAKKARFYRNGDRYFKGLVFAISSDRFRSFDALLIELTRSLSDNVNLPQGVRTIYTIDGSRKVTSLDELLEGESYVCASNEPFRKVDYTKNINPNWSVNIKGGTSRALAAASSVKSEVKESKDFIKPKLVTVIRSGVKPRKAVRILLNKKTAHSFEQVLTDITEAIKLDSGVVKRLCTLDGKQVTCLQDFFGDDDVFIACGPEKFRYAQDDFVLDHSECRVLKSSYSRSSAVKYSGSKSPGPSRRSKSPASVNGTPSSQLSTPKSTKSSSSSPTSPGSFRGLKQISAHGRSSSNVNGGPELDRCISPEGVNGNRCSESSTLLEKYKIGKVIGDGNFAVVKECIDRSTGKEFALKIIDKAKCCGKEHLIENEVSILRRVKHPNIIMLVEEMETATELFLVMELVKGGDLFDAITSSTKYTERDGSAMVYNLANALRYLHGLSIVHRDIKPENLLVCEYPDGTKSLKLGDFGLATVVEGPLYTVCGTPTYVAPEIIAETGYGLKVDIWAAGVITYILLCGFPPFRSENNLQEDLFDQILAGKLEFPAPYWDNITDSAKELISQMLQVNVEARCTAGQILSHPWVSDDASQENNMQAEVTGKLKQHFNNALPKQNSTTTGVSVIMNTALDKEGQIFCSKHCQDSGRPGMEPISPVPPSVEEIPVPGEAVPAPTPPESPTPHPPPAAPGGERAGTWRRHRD
Serine/threonine-protein kinase 4, sequence (Q13043 whole entry): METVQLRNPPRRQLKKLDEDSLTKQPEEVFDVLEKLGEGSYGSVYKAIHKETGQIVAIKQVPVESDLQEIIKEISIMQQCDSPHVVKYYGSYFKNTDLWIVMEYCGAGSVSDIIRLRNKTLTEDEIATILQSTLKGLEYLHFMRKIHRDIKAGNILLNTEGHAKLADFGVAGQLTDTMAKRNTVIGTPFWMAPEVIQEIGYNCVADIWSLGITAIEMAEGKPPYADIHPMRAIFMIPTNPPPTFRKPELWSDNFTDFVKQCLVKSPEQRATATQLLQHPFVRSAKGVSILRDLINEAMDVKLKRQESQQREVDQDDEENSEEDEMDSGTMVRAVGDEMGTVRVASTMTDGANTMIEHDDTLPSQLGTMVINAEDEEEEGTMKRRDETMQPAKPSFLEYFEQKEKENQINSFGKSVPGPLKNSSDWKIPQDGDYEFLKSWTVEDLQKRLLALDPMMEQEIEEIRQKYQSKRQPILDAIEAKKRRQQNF

CCOc1cc(N2CCC(O)CC2)ccc1Nc1ncc2c(n1)N(C)c1ccccc1C(=O)N2C
inhibition [1]: Active | Kd [2]: 190 nM | inhibition [3]: 2% | IC50 [4]: > 50 µM | inhibition [5]: 14.8% | inhibition at 10 µM [6]: 18.1% | inhibition (Wee1-like protein kinase): -5.2% | Activity (Lewis lung carcinoma): Active | inhibition at 50 µM [7]: -27.1% | IC50 [8]: > 50 µM | inhibition [9]: 18.5% | inhibition [10]: 58% | IC50 [11]: > 50 µM | IC50 [12]: > 50 µM | inhibition [13]: 6.7% | inhibition at 50 µM [14]: -27.3%
